Measured values as given in ChEMBL document CHEMBL3297679, “Studies on molecular properties prediction, antitubercular and antimicrobial activities of novel quinoline based pyrimidine motifs” (Bioorg Med Chem Lett, 2014).
Converted amounts (≈) assume the structure as drawn.

Tests used:
[1] = test system: HeLa; assay: Cytotoxicity against human HeLa cells after 24 hrs incubation by MTT assay; assay type: functional, cell-based
Outline: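 HeLa cells (1.0 × 10⁴) were exposed to a range of test compound concentrations for 24 h at 37 °C under 5% CO₂. MTT was then added, the supernatant was discarded, and the formazan was dissolved in DMSO. Absorbance was read at 540 nm, and IC₅₀ was reported in µM.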

[2] = test system: Pseudomonas aeruginosa; assay: Ratio of ciprofloxacin MIC to compound MIC for Pseudomonas aeruginosa MTCC 1688; assay type: functional
[3] = test system: Staphylococcus aureus; assay: Antibacterial activity against Staphylococcus aureus MTCC 96 by conventional broth microdilution method; assay type: functional
[4] = test system: Candida albicans; assay: Antifungal activity against Candida albicans MTCC 227 by conventional broth microdilution method; assay type: functional
[5] = test system: Aspergillus clavatus; assay: Antifungal activity against Aspergillus clavatus MTCC 1323 by conventional broth microdilution method; assay type: functional
[6] = test system: Streptococcus pyogenes; assay: Ratio of ciprofloxacin MIC to compound MIC for Streptococcus pyogenes MTCC 442; assay type: functional
[7] = test system: Mycobacterium tuberculosis; assay: Antimycobacterial activity against Mycobacterium tuberculosis H37Rv by Lowenstein-Jensen slope method; assay type: functional; conditions: for MIC: Mycobacterium tuberculosis, H37Rv
[8] = test system: Escherichia coli; assay: Antibacterial activity against Escherichia coli MTCC 443 by conventional broth microdilution method; assay type: functional
[9] = test system: Aspergillus niger; assay: Antifungal activity against Aspergillus niger MTCC 282 by conventional broth microdilution method; assay type: functional
[10] = test system: Pseudomonas aeruginosa; assay: Antibacterial activity against Pseudomonas aeruginosa MTCC 1688 by conventional broth microdilution method; assay type: functional
[11] = test system: Staphylococcus aureus; assay: Ratio of ciprofloxacin MIC to compound MIC for Staphylococcus aureus MTCC 96; assay type: functional
[12] = test system: Streptococcus pyogenes; assay: Antibacterial activity against Streptococcus pyogenes MTCC 442 by conventional broth microdilution method; assay type: functional

Structure (SMILES) | IC50 [1] | Ratio [2] | MIC [3] | MIC [4] | MIC [5] | Ratio [6] | inhibition (INH) [7] | MIC [7] | MIC [8] | MIC [9] | MIC [10] | Ratio [11] | MIC [12]
N#CCCSC1=NC(c2ccc(O)cc2)=CC(c2cc3cc(Cl)ccc3nc2Cl)N1 (configuration not stated) | > 100 µM | 2 | 25 µg/mL (≈ 54.9 µM) | 250 µg/mL (≈ 549 µM) | 25 µg/mL (≈ 54.9 µM) | 4 | 99% | 3.12 µg/mL (≈ 6.85 µM) | 50 µg/mL (≈ 110 µM) | 25 µg/mL (≈ 54.9 µM) | 25 µg/mL (≈ 54.9 µM) | 4 | 12.5 µg/mL (≈ 27.5 µM)
N#CCCSC1=NC(c2ccc([N+](=O)[O-])cc2)=CC(c2cc3cc(Cl)ccc3nc2Cl)N1 (configuration not stated) | – | – | 1000 µg/mL (≈ 2060 µM) | > 1000 µg/mL | 1000 µg/mL (≈ 2060 µM) | – | 56% | – | 500 µg/mL (≈ 1030 µM) | > 1000 µg/mL | 1000 µg/mL (≈ 2060 µM) | – | 500 µg/mL (≈ 1030 µM)
Cc1cccc(C2=CC(c3cc4cc(Cl)ccc4nc3Cl)NC(SCCC#N)=N2)c1 (configuration not stated) | – | – | 100 µg/mL (≈ 221 µM) | 1000 µg/mL (≈ 2210 µM) | 500 µg/mL (≈ 1100 µM) | – | 81% | – | 250 µg/mL (≈ 551 µM) | 500 µg/mL (≈ 1100 µM) | 100 µg/mL (≈ 221 µM) | – | 100 µg/mL (≈ 221 µM)
Cc1ccc(C2=CC(c3cc4cc(Cl)ccc4nc3Cl)NC(SCCC#N)=N2)cc1 (configuration not stated) | 94.2 µM | – | 25 µg/mL (≈ 55.1 µM) | 500 µg/mL (≈ 1100 µM) | 250 µg/mL (≈ 551 µM) | 2 | 98% | 3.12 µg/mL (≈ 6.88 µM) | 50 µg/mL (≈ 110 µM) | 500 µg/mL (≈ 1100 µM) | 50 µg/mL (≈ 110 µM) | 2 | 25 µg/mL (≈ 55.1 µM)
N#CCCSC1=NC(c2cccc([N+](=O)[O-])c2)=CC(c2cc3cc(Cl)ccc3nc2Cl)N1 (configuration not stated) | – | – | 500 µg/mL (≈ 1030 µM) | > 1000 µg/mL | > 1000 µg/mL | – | 38% | – | > 1000 µg/mL | 500 µg/mL (≈ 1030 µM) | 1000 µg/mL (≈ 2060 µM) | – | 1000 µg/mL (≈ 2060 µM)
N#CCCSC1=NC(c2ccccc2)=CC(c2cc3cc(Cl)ccc3nc2Cl)N1 (configuration not stated) | – | – | 100 µg/mL (≈ 228 µM) | 1000 µg/mL (≈ 2280 µM) | 500 µg/mL (≈ 1140 µM) | – | 62% | – | 500 µg/mL (≈ 1140 µM) | 1000 µg/mL (≈ 2280 µM) | 250 µg/mL (≈ 569 µM) | – | 250 µg/mL (≈ 569 µM)
O=C(O)c1cn(C2CC2)c2cc(N3CCNCC3)c(F)cc2c1=O [CIPROFLOXACIN] | – | – | 50 µg/mL (≈ 151 µM) | – | – | – | – | – | 25 µg/mL (≈ 75.4 µM) | – | – | – | 50 µg/mL (≈ 151 µM)
N#CCCSC1=NC(c2cccc(Cl)c2)=CC(c2cc3cc(Cl)ccc3nc2Cl)N1 (configuration not stated) | – | – | 250 µg/mL (≈ 528 µM) | > 1000 µg/mL | 1000 µg/mL (≈ 2110 µM) | – | 62% | – | 1000 µg/mL (≈ 2110 µM) | 500 µg/mL (≈ 1060 µM) | 500 µg/mL (≈ 1060 µM) | – | 500 µg/mL (≈ 1060 µM)
N#CCCSC1=NC(c2ccc(Cl)cc2)=CC(c2cc3cc(Cl)ccc3nc2Cl)N1 (configuration not stated) | – | – | 250 µg/mL (≈ 528 µM) | > 1000 µg/mL | 1000 µg/mL (≈ 2110 µM) | – | 42% | – | 1000 µg/mL (≈ 2110 µM) | 500 µg/mL (≈ 1060 µM) | 500 µg/mL (≈ 1060 µM) | – | 500 µg/mL (≈ 1060 µM)
N#CCCSC1=NC(c2cccc(O)c2)=CC(c2cc3cc(Cl)ccc3nc2Cl)N1 (configuration not stated) | – | – | 100 µg/mL (≈ 220 µM) | 500 µg/mL (≈ 1100 µM) | 250 µg/mL (≈ 549 µM) | – | 98% | 100 µg/mL (≈ 220 µM) | 125 µg/mL (≈ 275 µM) | 250 µg/mL (≈ 549 µM) | 250 µg/mL (≈ 549 µM) | – | 100 µg/mL (≈ 220 µM)
COC1=CC(=O)C[C@@H](C)[C@]12Oc1c(Cl)c(OC)cc(OC)c1C2=O [GRISEOFULVIN] | – | – | – | 500 µg/mL (≈ 1420 µM) | 100 µg/mL (≈ 283 µM) | – | – | – | – | 100 µg/mL (≈ 283 µM) | – | – | –
N#CCCSC1=NC(c2ccc(Br)cc2)=CC(c2cc3cc(Cl)ccc3nc2Cl)N1 (configuration not stated) | – | – | 250 µg/mL (≈ 482 µM) | 500 µg/mL (≈ 965 µM) | 500 µg/mL (≈ 965 µM) | – | 58% | – | 1000 µg/mL (≈ 1930 µM) | 1000 µg/mL (≈ 1930 µM) | 500 µg/mL (≈ 965 µM) | – | 500 µg/mL (≈ 965 µM)
N#CCCSC1=NC(c2cccc(Br)c2)=CC(c2cc3cc(Cl)ccc3nc2Cl)N1 (configuration not stated) | – | – | 500 µg/mL (≈ 965 µM) | > 1000 µg/mL | 1000 µg/mL (≈ 1930 µM) | – | 66% | – | > 1000 µg/mL | 500 µg/mL (≈ 965 µM) | 1000 µg/mL (≈ 1930 µM) | – | 1000 µg/mL (≈ 1930 µM)
COc1ccc(C2=CC(c3cc4cc(Cl)ccc4nc3Cl)NC(SCCC#N)=N2)cc1 (configuration not stated) | > 100 µM | – | 12.5 µg/mL (≈ 26.6 µM) | 1000 µg/mL (≈ 2130 µM) | 250 µg/mL (≈ 533 µM) | 4 | 99% | 0.2 µg/mL (≈ 0.426 µM) | 25 µg/mL (≈ 53.3 µM) | 250 µg/mL (≈ 533 µM) | 25 µg/mL (≈ 53.3 µM) | 4 | 25 µg/mL (≈ 53.3 µM)
NNC(=O)c1ccncc1 [ISONIAZID] | – | – | – | – | – | – | – | 0.2 µg/mL (≈ 1.46 µM) | – | – | – | – | –
N#CCCSC1=NC(c2cccc(F)c2)=CC(c2cc3cc(Cl)ccc3nc2Cl)N1 (configuration not stated) | – | – | 125 µg/mL (≈ 273 µM) | 1000 µg/mL (≈ 2190 µM) | 500 µg/mL (≈ 1090 µM) | – | 41% | – | 500 µg/mL (≈ 1090 µM) | > 1000 µg/mL | 500 µg/mL (≈ 1090 µM) | – | 250 µg/mL (≈ 547 µM)
N#CCCSC1=NC(c2ccc(F)cc2)=CC(c2cc3cc(Cl)ccc3nc2Cl)N1 (configuration not stated) | – | – | 500 µg/mL (≈ 1090 µM) | 1000 µg/mL (≈ 2190 µM) | 500 µg/mL (≈ 1090 µM) | – | 69% | – | 1000 µg/mL (≈ 2190 µM) | 1000 µg/mL (≈ 2190 µM) | > 1000 µg/mL | – | 500 µg/mL (≈ 1090 µM)
COc1cccc(C2=CC(c3cc4cc(Cl)ccc4nc3Cl)NC(SCCC#N)=N2)c1 (configuration not stated) | – | – | 50 µg/mL (≈ 107 µM) | 500 µg/mL (≈ 1070 µM) | 100 µg/mL (≈ 213 µM) | – | 97% | 12.5 µg/mL (≈ 26.6 µM) | 100 µg/mL (≈ 213 µM) | 500 µg/mL (≈ 1070 µM) | 250 µg/mL (≈ 533 µM) | – | 100 µg/mL (≈ 213 µM)
